Source: ChEMBL document CHEMBL3244267, “Antineoplastic properties of arylsulfonylhdrazones of 3-formylpyridazine 2-oxide and 4-formylpyrimidine 3-oxide” (J Med Chem, 1978)
Calls of active or inactive are those of the source. The calls are words filed in the database; no cut-off is given here.

How the values were obtained:
Sarcoma-180 [1] = assay: Antitumor activity against mouse Sarcoma 180 cells allografted in CD-1 mouse assessed as mouse survival at 40 mg/kg, ip qd for 6 consecutive days starting 24 hrs post implantation measured after 50 days relative to control; assay type: functional; settings: Sarcoma-180, ip, route intraperitoneal
Procedure, shortened: (§1)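 Female CD-1 mice carrying Sarcoma 180 ascites cells from 7-day donor tumors. Given intraperitoneal doses daily for six consecutive days beginning 24 h after implantation; groups of 10 mice, 5 for some. Read-out is the percentage of mice in each group alive more than 50 days.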

Sarcoma-180 [2] = assay: Antitumor activity against mouse Sarcoma 180 cells allografted in CD-1 mouse assessed as mouse survival at 60 mg/kg, ip qd for 6 consecutive days starting 24 hrs post implantation measured after 50 days relative to control; assay type: functional; settings: Sarcoma-180, ip, route intraperitoneal; procedure, shortened: as §1
Sarcoma-180 [3] = assay: Antitumor activity against mouse Sarcoma 180 cells allografted in CD-1 mouse assessed as mouse survival at 80 mg/kg, ip qd for 6 consecutive days starting 24 hrs post implantation measured after 50 days relative to control; assay type: functional; settings: Sarcoma-180, ip, route intraperitoneal; procedure, shortened: as §1
Sarcoma-180 [4] = assay: Antitumor activity against mouse Sarcoma 180 cells allografted in CD-1 mouse assessed as increase in average survival time at 40 mg/kg, ip qd for 6 consecutive days starting 24 hrs post implantation measured relative to control; assay type: functional; settings: route intraperitoneal
Procedure, shortened: (§2)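 Sarcoma 180 ascites cells propagated in female CD-1 mice; implanted from donors carrying 7-day tumors. Dosed intraperitoneally once daily for six days starting 24 h post-implant; 10 mice per group, 5 for some groups. %T/C = average survival time (treated/control) × 100; mice surviving more than 50 days counted as 50 days. Body-weight change over the therapy period also recorded.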

Sarcoma-180 [5] = assay: Antitumor activity against mouse Sarcoma 180 cells allografted in CD-1 mouse assessed as increase in average survival time at 60 mg/kg, ip qd for 6 consecutive days starting 24 hrs post implantation measured relative to control; assay type: functional; settings: route intraperitoneal; procedure, shortened: as §2
Sarcoma-180 [6] = assay: Antitumor activity against mouse Sarcoma 180 cells allografted in CD-1 mouse assessed as increase in average survival time at 80 mg/kg, ip qd for 6 consecutive days starting 24 hrs post implantation measured relative to control; assay type: functional; settings: route intraperitoneal; procedure, shortened: as §2
Mus musculus [7] = assay: Toxicity in mouse Sarcoma 180 cells allografted CD-1 mouse assessed as change in body weight at 40 mg/kg, ip qd for 6 consecutive days starting 24 hrs post implantation (reference value: +13.5 %); assay type: organism-based; set-up: dose 40 mg/kg, route intraperitoneal; settings: in vivo
Mus musculus [8] = assay: Toxicity in mouse Sarcoma 180 cells allografted CD-1 mouse assessed as change in body weight at 60 mg/kg, ip qd for 6 consecutive days starting 24 hrs post implantation (reference value: +13.5 %); assay type: organism-based; set-up: dose 60 mg/kg, route intraperitoneal; settings: in vivo
Mus musculus [9] = assay: Toxicity in mouse Sarcoma 180 cells allografted CD-1 mouse assessed as change in body weight at 80 mg/kg, ip qd for 6 consecutive days starting 24 hrs post implantation (reference value: +13.5 %); assay type: organism-based; set-up: dose 80 mg/kg, route intraperitoneal; settings: in vivo
L1210 [10] = assay: Antitumor activity against mouse L1210 cells allografted in […] mouse assessed as increase in average survival time at 60 to 100 mg/kg, ip qd for 6 consecutive days starting 24 hrs post implantation relative to control
Sarcoma-180 [11] = assay: Antitumor activity against mouse Sarcoma 180 cells allografted in CD-1 mouse assessed as increase in average survival time at 80 mg/kg, ip qd for 6 consecutive days starting 24 hrs post implantation measured relative to control
L1210 [12] = assay: Antitumor activity against mouse L1210 cells allografted in CDF-1 mouse assessed as increase in average survival time at 60 to 100 mg/kg, ip qd for 6 consecutive days starting 24 hrs post implantation relative to control; settings: dose mg/kg 60-100; route intraperitoneal

| SMILES | survival at 40 mg/kg (Sarcoma-180 [1]) [%] | survival at 60 mg/kg (Sarcoma-180 [2]) [%] | survival at 80 mg/kg (Sarcoma-180 [3]) [%] | T/C (Sarcoma-180 [4]) [%] | T/C (Sarcoma-180 [5]) [%] | T/C (Sarcoma-180 [6]) [%] | Activity (Mus musculus [7]) [%] | Activity (Mus musculus [8]) [%] | Activity (Mus musculus [9]) [%] | Activity (L1210 [10]) | Activity (Sarcoma-180 [11]) | T/C (L1210 [12]) [%] |
| --- | --- | --- | --- | --- | --- | --- | --- | --- | --- | --- | --- | --- |
| COc1ccc(S(=O)(=O)N/N=C/c2ccnc[n+]2[O-])cc1 | 0 | 0 | 0 | 96 | 100 | 94 | 20.3 | 10.8 | 13.9 | inactive | inactive | – |
| O=S(=O)(N/N=C/c1ccnc[n+]1[O-])c1ccccc1 | 0 | 0 | 0 | 89 | 97 | 112 | 16.3 | 11.2 | 9.6 | inactive | inactive | – |
| COc1ccc(S(=O)(=O)N/N=C/c2cccn[n+]2[O-])cc1 | 10 | 20 | 0 | 231 | 218 | 193 | -1.6 | -3.2 | -4.3 | inactive | – | – |
| Cc1ccc(S(=O)(=O)N/N=C/c2ccnc[n+]2[O-])cc1 | 0 | 0 | 0 | 115 | 100 | 103 | 19.6 | 16.5 | 15.2 | inactive | inactive | – |
| Cc1ccc(S(=O)(=O)N/N=C/c2cccc[n+]2[O-])cc1 | – | – | – | – | – | – | – | – | – | – | – | 170 |
| O=S(=O)(N/N=C/c1cccn[n+]1[O-])c1ccccc1 | 10 | 10 | 40 | 194 | 230 | 274 | -2.9 | -3.8 | -3.5 | inactive | – | – |
| COc1ccc(S(=O)(=O)N/N=C/c2cccc[n+]2[O-])cc1 | – | – | – | – | – | – | – | – | – | – | – | 234 |
| O=S(=O)(N/N=C/c1cccc[n+]1[O-])c1ccccc1 | 20 | – | – | 235 | – | – | -2.6 | – | – | – | – | 126 |
| Cc1ccc(S(=O)(=O)N/N=C/c2cccn[n+]2[O-])cc1 | 10 | 20 | 60 | 164 | 254 | 315 | -0.2 | -3.2 | -4.9 | inactive | – | – |
